Where “and” joins values, the source holds several entries; their conditions need not be identical. Equal entries are not always repeated.
Tests used:
[1] = biological target: T1, STAT1 (Homo sapiens, UniProt P42224); test: Competitive fluorescence polarization; assay type: binding
T1 sequence (P42224 1-750): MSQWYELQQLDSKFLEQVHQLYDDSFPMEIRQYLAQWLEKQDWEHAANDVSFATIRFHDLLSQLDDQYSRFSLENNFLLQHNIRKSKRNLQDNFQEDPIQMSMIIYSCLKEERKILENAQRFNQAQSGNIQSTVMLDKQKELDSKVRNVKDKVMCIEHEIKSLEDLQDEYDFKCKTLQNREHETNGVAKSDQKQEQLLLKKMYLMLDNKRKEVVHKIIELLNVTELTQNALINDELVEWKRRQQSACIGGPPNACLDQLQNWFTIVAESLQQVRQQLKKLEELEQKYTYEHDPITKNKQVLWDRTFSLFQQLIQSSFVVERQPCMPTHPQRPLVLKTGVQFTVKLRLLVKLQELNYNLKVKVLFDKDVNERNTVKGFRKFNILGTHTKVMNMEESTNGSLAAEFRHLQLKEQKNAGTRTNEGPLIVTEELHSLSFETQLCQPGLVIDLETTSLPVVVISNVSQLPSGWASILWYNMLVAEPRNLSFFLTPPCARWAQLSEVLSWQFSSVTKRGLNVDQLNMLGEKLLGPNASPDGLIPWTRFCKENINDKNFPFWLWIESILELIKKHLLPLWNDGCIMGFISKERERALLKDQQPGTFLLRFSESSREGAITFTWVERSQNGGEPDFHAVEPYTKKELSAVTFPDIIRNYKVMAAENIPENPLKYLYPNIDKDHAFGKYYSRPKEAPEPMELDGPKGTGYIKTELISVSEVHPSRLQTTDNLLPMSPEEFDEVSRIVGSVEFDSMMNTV
Method in brief: (§1)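 Competitive binding assay in which the test compound displaces a fluoresceinated peptide from the SH2 domain, read by fluorescence polarization. IC50 is reported with a 95% confidence interval, and Ki is reported alongside it.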

[2] = biological target: T2, STAT3 (Homo sapiens, UniProt P40763); test: 19F NMR examination of binding to STAT3; conditions: 100 μM compound with STAT3, 37 °C, 1 hour
T2 sequence (P40763 whole entry, species assumed): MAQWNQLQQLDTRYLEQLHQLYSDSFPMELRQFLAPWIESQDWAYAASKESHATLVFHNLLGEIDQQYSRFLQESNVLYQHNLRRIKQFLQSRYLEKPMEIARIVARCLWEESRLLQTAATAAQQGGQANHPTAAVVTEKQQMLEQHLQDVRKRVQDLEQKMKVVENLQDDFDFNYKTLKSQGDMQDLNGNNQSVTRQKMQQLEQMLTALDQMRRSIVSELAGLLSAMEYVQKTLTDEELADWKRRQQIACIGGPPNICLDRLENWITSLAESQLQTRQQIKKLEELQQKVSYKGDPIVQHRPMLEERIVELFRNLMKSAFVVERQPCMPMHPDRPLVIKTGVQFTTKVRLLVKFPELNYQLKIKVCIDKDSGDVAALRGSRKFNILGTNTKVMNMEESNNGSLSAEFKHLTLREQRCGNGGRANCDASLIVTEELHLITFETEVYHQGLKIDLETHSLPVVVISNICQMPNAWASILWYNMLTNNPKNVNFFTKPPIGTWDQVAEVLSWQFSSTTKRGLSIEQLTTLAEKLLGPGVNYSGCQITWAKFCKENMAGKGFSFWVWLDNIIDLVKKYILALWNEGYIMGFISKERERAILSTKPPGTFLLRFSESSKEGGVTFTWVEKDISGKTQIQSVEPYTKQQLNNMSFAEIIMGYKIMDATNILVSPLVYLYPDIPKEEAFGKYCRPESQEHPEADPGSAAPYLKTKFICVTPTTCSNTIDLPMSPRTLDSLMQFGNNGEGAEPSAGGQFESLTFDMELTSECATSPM

[3] = Plasma protein binding; assay type: in vitro ADME; conditions: CD-1 mice plasma, dialysis 6 hours, 37°C
Method in brief: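 Plasma protein isolated from CD-1 mice was spiked with the test compound and dialysed against PBS for 6 hours at 37°C under 5% CO₂. Plasma and buffer compartments were both analysed to give the percentage of free compound. Ketoconazole was the positive control.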

[4] = system: AR230^R cells; test: Phenotypic screening / cytotoxicity in TKI-resistant CML cell line AR230^R; assay type: cell-based
[5] = system: AR230 cells; test: Phenotypic screening / cytotoxicity in CML cell line AR230; assay type: cell-based; conditions: read-out: IC50 AR230
[6] = system: pSTAT3 / STAT3 in AR230^R cells; assay type: cell-based; conditions: 10 μM, 2 hours pre-treatment, IL-6 and IFN stimulation
[7] = Metabolic stability in CD-1 mouse hepatocytes; assay type: in vitro ADME
Method in brief: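 CD-1 mouse hepatocytes were incubated with the test compound for 120 min. Remaining parent compound was quantified by LC-MS/MS at regular time points to assess metabolic degradation.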

[8] = In vivo bioavailability / plasma pharmacokinetics, IP injection; design: species or system CD-1 mice
Method in brief: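 CD-1 mice received 20 mg/kg IP in 10% DMA, 65% PEG 400, 25% saline. Parent compound in plasma was measured to give concentration–time profiles. In one study, a cohort of 3 mice was sampled at 15, 30, 60, 90, 180 and 360 min post-dose, and plasma was analysed for parent compound by LC-MS.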

[9] = 19F NMR monitoring of reaction with glutathione; assay type: physicochemical; conditions: 100 μM, 10 equivalents of glutathione, 37 °C, 15 hours
Method in brief: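 Samples were in 100 mM HEPES pH 7.2, 150 mM NaCl, with 10% […] and 1% DMSO final. Test compound at 100 μM was incubated with 10 equivalents of glutathione for 15 hours at 37°C. ¹⁹F NMR spectra were recorded at 37°C on a 600 MHz spectrometer with a room-temperature H(F)CN probe.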

[10] = biological target: T2, STAT3; test: Competitive fluorescence polarization; assay type: binding
Method in brief: as §1

## CC(C)(C)c1ccc(CN(C(=O)CN(C2CC2)S(=O)(=O)c2c(F)c(F)cc(F)c2F)c2ccc(C(=O)O)cc2)cc1 [AM-1-124, 4-(N-(4-(tert-butyl)benzyl)-2-(N-cyclopropyl-2,3,5,6-tetrafluorophenylsulfonamido)acetamido)benzoic acid]
[1]
  Ki: > 250 µM
[2]
  mode of interaction with STAT3 (19F NMR, fluoride ion production): non-covalent
[3]
  bound to mouse plasma proteins: 99.7%
[4]
  fold improvement in selectivity vs SH-4-54: 5 fold
  fold selectivity for AR230^R over AR230 cells: 5.6 fold
[4]; Table 5, AR230 vs AR230^R
  Fold Difference: 5.6
[4]; read-out: IC50 AR230^R
  IC50: 4.8 µM
[5]
  IC50: 26.9 µM
[6]
  cytokine-induced pSTAT3 activation: partially inhibited cytokine-induced pSTAT3 activation
  nuclear STAT3 protein localization: reduced the nuclear STAT3 protein localization
[7]
  fold more resistant to metabolism than SH-4-54: ~ 4 fold
[8]; CD-1 mice, IP 20 mg/kg
  plasma concentration for the first 120 mins: above 2000 ng/mL
[8]; male, CD-1, mouse, plasma, ip, 20 mg/kg
  half-life: 1.42 h
[9]
  reaction with glutathione (19F NMR): inert to glutathione
[10]
  IC50: 30 µM
[10]; Ki STAT3, disruption of STAT3:IL-6R/gp130 peptide complex, FP
  Ki: 15 µM and 15.3 µM

From article PMC4963206 (ChemMedChem, 2016)
